ChEMBL document CHEMBL4834404, “Template-Hopping Approach Leads to Potent, Selective, and Highly Soluble Bromo and Extraterminal Domain (BET) Second Bromodomain (BD2) Inhibitors” (J Med Chem, 2021)

Columns and labels:
[1] = molecular target: Bromodomain-containing protein 4 (Homo sapiens, UniProt O60885, Y97A); test: Inhibition of 6His-Thr-BRD4 (1 to 477 residues) BD1 Y97A mutant (unknown origin) incubated for 30 mins by TR-FRET assay
[2] = molecular target: Bromodomain-containing protein 4 (Homo sapiens, UniProt O60885, Y390A); test: Inhibition of 6His-Thr-BRD4 (1 to 477 residues) BD2 domain Y390A mutant (unknown origin) incubated for 30 mins by TR-FRET assay
[3] = species: Homo sapiens; test: Selectivity index, ratio of pIC50 of BRD4 BD1 (unknown origin) to pIC50 of BRD4 BD2 (unknown origin)
[4] = Solubility of compound by CLND assay; format: physicochemical
[5] = Permeability of compound; format: ADME; settings: not told; read-out: permeability
[6] = molecular target: T1, Bromodomain-containing protein 2 (Homo sapiens, UniProt P25440); test: Inhibition of 6His-Thr-BRD2 (1 to 473 residues) BD2 domain Y386A or Y113A mutant (unknown origin) incubated for 30 mins by TR-FRET assay
[7] = molecular target: T1, Bromodomain-containing protein 2; test: Inhibition of 6His-Thr-BRD2 (1 to 473 residues) BD1 domain (unknown origin) incubated for 30 mins by TR-FRET assay
[8] = molecular target: T2, Bromodomain-containing protein 3 (Homo sapiens, UniProt Q15059); test: Inhibition of 6His-Thr-BRD3 (1 to 435 residues) BD2 domain Y348A or Y73A mutant (unknown origin) incubated for 30 mins by TR-FRET assay
Target sequence in this assay (Q15059 2-726 limits assumed): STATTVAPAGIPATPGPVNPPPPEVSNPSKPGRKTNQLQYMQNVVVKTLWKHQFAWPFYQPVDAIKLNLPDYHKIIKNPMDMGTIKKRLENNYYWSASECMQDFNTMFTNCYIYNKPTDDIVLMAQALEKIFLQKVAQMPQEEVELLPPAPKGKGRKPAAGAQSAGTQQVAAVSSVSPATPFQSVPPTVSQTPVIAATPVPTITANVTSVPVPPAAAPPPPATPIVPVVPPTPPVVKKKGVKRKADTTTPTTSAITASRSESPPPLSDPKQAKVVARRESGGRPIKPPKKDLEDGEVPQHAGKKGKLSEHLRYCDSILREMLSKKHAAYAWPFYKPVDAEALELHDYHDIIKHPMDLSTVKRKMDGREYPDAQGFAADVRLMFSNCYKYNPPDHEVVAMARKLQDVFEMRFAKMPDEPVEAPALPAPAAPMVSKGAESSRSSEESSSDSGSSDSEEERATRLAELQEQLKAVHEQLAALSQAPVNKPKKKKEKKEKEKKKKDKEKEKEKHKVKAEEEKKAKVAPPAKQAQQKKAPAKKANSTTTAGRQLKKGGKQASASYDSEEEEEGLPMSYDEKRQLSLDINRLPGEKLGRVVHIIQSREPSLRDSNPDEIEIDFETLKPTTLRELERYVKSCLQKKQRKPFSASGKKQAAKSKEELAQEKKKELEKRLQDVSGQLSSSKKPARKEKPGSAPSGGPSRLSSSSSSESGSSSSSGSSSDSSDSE

[9] = molecular target: T2, Bromodomain-containing protein 3; test: Inhibition of 6His-Thr-BRD3 (1 to 435 residues) BD1 domain (unknown origin) incubated for 30 mins by TR-FRET assay
Target sequence in this assay (Q15059 whole entry, the tested form may be a part): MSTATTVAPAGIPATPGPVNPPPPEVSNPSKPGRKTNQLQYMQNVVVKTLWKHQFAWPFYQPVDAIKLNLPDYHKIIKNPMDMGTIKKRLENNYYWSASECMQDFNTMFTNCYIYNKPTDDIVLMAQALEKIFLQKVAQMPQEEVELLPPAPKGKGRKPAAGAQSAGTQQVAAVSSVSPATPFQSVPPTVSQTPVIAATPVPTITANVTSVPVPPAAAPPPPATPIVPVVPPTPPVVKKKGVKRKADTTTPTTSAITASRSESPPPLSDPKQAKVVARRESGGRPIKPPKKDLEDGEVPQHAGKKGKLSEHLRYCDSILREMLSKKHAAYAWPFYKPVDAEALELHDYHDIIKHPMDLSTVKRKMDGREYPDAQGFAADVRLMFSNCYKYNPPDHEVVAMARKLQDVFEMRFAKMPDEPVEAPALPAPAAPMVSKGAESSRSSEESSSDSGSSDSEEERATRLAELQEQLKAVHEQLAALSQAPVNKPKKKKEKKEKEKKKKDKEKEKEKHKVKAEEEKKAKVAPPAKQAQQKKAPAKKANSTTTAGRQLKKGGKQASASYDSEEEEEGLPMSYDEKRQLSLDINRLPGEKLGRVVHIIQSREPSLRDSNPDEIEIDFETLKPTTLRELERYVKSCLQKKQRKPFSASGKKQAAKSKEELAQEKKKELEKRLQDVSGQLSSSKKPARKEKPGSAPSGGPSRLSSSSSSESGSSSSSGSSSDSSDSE

[10] = molecular target: T3, Bromodomain testis-specific protein (Homo sapiens, UniProt Q58F21); test: Inhibition of 6His-FLAG-Tev-BRDT (1 to 397 residues) BD2 domain Y309A or Y66A mutant (unknown origin) incubated for 30 mins by TR-FRET assay
[11] = molecular target: T3, Bromodomain testis-specific protein; test: Inhibition of 6His-FLAG-Tev-BRDT (1 to 397 residues) BD1 domain (unknown origin) incubated for 30 mins by TR-FRET assay
[12] = Inhibition of LPS-induced MCP1 production in PBMC (unknown origin); format: functional, tissue-based
[13] = tested on: Blood; test: Inhibition of LPS-stimulated MCP-1 production in human whole blood incubated for 24 hrs by mesoscale assay; format: functional, tissue-based
Procedure, shortened: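 Sodium-heparinized human whole blood preincubated 30 min with compound (DMSO dilutions, 140× stocks) at 37 °C, 5% CO₂, then stimulated with Salmonella typhosa LPS (200 ng/mL final) for 24 h. PBS added, plates centrifuged, supernatant MCP-1 quantified by MesoScale Discovery immunoassay.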

[14] = molecular target: Voltage-gated inwardly rectifying potassium channel KCNH2 (Homo sapiens, UniProt Q12809); test: Inhibition of human ERG
[15] = Metabolic stability in rat Hepatocyte assessed as intrinsic clearance at 0.5 uM incubated for 60 mins by LC-MS/MS analysis; format: ADME, tissue-based; settings: hepatocytes, 1 h
[16] = Metabolic stability in human Hepatocyte assessed as intrinsic clearance at 0.5 uM incubated for 120 mins by LC-MS/MS analysis; format: ADME, tissue-based; settings: hepatocytes, 2 h
[17] = Clearance in Wistar Han rat at 1 mg/kg, iv measured upto 7 hrs by LC-MS/MS analysis; format: ADME, organism-based; settings: in vivo
Procedure, shortened: (§1)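 Surgically cannulated male Wistar Han rats (femoral vein dosing, jugular vein sampling), given 1 h iv infusion at target 1 mg/kg, 0.2 mg/mL in DMSO/10% (w/v) Kleptose HPB in saline (2:98 v/v); n = 1. Serial 25 μL blood samples predose to 7 h; parent compound by LC-MS/MS (LLQ 1−2 ng/mL); non-compartmental analysis of blood concentration−time profiles.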

[18] = Unbound clearance in Wistar Han rat at 1 mg/kg, iv measured upto 7 hrs by LC-MS/MS analysis; format: ADME, organism-based; settings: in vivo
[19] = Half life in Wistar Han rat at 1 mg/kg, iv measured upto 7 hrs by LC-MS/MS analysis; format: ADME, organism-based; settings: in vivo; procedure, shortened: as §1
[20] = AUC in Wistar Han rat at 1 mg/kg, iv measured upto 7 hrs by LC-MS/MS analysis; format: ADME, organism-based; set-up: route intravenous, dose 1 mg/kg, time <=7; settings: in vivo; procedure, shortened: as §1
[21] = Volume of distribution at steady state in Wistar Han rat at 1 mg/kg, iv measured upto 7 hrs by LC-MS/MS analysis; format: ADME, organism-based; settings: in vivo, read-out: Vdss; procedure, shortened: as §1
[22] = Fraction unbound in Wistar Han rat at 1 mg/kg, iv measured upto 4 hrs by LC-MS/MS analysis; format: ADME, organism-based
Procedure, shortened: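 Control Wistar Han rat blood dialyzed against PBS by rapid equilibrium dialysis, 4 h at 37 °C, compound at 200 and 1000 ng/mL; matrix-matched aliquots analysed by LC-MS/MS; unbound fraction from buffer/blood peak area ratios, mean of the two concentrations.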

[23] = molecular target: Albumin (Homo sapiens, UniProt P02768); test: Binding affinity to human serum albumin; format: ADME; settings: isolated protein
Procedure, shortened: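 Chromatographic binding on chemically bonded HSA column (50 × 3 mm), 1.8 mL/min; mobile phase 50 mM ammonium acetate pH 7.4 with 2-propanol gradient (0−30% over 3 min, hold to 6 min, back to 0%); gradient retention time recorded.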

[24] = Dose normalized AUC in Wistar Han rat at 3 mg/kg, po measured upto 24 hrs by LC-MS/MS analysis; format: ADME, organism-based; settings: in vivo
Procedure, shortened: (§2)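 Three naive male Wistar Han rats dosed by oral gavage at target 3 mg/kg, suspended in 1% (w/v) methylcellulose aq at 0.6 mg/mL. Serial 25 μL blood samples via tail vein up to 24 h; parent compound by LC-MS/MS (LLQ 1 ng/mL) against standards in control blood; non-compartmental PK analysis.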

[25] = Oral bioavailability in Wistar Han rat at 3 mg/kg measured upto 24 hrs by LC-MS/MS analysis; format: ADME, organism-based; settings: in vivo; procedure, shortened: as §2

Chain of Voltage-gated inwardly rectifying potassium channel KCNH2 (Q12809 whole entry): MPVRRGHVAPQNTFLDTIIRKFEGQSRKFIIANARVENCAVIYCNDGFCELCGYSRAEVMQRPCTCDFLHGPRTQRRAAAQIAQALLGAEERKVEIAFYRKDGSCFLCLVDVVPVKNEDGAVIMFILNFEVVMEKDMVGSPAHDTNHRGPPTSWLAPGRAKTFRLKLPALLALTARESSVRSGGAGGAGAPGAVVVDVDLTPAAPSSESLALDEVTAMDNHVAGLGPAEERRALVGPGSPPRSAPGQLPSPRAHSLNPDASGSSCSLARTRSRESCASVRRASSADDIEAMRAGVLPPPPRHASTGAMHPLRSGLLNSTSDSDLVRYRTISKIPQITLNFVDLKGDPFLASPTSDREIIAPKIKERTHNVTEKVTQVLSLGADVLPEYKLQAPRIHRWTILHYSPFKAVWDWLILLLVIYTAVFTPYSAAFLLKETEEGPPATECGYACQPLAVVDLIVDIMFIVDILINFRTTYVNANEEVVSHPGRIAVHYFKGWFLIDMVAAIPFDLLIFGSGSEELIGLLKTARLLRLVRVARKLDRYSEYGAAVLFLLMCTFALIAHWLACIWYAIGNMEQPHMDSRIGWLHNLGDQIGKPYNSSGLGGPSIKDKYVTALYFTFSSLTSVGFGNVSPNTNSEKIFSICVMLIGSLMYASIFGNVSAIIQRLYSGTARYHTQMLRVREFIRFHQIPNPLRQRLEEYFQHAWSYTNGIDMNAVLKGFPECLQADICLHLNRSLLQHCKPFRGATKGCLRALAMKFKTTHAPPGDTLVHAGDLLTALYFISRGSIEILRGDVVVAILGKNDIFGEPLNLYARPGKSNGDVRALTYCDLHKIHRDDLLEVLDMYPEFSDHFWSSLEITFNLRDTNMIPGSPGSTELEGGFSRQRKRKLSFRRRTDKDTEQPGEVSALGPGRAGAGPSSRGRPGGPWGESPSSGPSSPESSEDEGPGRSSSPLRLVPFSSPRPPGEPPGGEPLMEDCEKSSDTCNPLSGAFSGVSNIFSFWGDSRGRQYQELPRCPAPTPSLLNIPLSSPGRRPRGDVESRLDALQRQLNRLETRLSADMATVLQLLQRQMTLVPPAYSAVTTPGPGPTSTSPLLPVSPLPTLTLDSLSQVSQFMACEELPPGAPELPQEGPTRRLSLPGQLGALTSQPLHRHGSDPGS
Chain of Albumin (P02768 whole entry): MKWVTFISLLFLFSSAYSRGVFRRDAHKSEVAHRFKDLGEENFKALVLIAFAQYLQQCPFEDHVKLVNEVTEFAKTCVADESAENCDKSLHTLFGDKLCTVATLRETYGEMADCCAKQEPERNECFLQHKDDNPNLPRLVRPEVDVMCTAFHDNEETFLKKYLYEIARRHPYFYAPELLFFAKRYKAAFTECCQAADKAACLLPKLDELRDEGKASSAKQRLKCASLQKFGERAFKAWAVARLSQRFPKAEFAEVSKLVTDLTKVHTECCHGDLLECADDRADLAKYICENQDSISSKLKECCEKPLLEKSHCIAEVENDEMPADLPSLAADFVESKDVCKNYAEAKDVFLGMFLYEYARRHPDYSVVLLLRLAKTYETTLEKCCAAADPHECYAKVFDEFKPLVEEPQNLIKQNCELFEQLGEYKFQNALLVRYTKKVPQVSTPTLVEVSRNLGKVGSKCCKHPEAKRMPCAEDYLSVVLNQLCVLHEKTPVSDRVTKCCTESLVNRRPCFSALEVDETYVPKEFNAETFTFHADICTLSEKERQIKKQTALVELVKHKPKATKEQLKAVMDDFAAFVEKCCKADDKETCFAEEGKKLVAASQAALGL
T1 sequence (P25440 whole entry, the tested form may be a part): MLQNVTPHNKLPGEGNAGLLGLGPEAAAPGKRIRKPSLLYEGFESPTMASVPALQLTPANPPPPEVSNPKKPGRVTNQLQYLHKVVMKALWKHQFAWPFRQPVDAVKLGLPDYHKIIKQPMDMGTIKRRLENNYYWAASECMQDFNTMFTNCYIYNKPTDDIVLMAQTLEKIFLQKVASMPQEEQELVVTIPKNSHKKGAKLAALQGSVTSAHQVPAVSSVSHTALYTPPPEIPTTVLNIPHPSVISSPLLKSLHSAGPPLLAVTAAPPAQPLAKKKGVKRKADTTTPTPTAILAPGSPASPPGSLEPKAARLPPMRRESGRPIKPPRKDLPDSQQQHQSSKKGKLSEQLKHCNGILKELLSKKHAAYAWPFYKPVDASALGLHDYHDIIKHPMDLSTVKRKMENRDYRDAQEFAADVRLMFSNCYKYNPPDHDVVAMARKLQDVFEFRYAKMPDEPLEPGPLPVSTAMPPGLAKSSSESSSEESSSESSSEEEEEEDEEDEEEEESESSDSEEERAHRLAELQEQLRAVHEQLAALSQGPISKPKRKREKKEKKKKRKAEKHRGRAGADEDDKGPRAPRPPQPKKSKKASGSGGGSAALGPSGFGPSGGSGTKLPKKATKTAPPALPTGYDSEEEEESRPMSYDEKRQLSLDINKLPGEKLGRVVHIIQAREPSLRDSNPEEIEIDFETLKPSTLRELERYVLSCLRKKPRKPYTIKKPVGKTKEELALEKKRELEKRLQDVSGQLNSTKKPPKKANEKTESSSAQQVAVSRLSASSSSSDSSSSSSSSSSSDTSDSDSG

- IC50 [1]: 50.1 µM
- IC50 [2]: 0.251 µM
- Ratio pIC50 [3]: 200
- solubility kinetic [4]: ≥ 137 µg/mL
- Papp [5]: 47 ×10⁻⁶ cm/s
- pIC50 [6]: 5.8
- IC50 [7]: > 50.1 µM
- pIC50 [8]: 6.5
- IC50 [9]: > 50.1 µM
- pIC50 [10]: 6.4
- IC50 [11]: > 50.1 µM
- IC50 [12]: 0.251 µM
- IC50 [13]: 2.51 µM
- CLH [15]: 1.09 mL/min/g
- CLH [16]: 1.18 mL/min/g
- clearance [17]: 19 mL/min/kg
- CL free [18]: 102 mL/min/kg
- half-life [19]: 27 min
- AUC at 7 h [20]: 873 ng·h/mL
- Vd [21]: 0.7 L/kg
- fraction unbound at 4 h [22]: 0.19
- Activity [23]: 84%
- AUC/dose [24]: 30 kg·min/L
- bioavailability [25]: 59%
SMILES: CCNC(=O)c1ccc(OCc2cccc(C)n2)c(-c2cn(C)nn2)c1
- IC50 [14]: > 50.1 µM
